Laboratory results published in ChEMBL document CHEMBL1145041, “Synthesis and structure-activity relationships of cis-tetrahydrophthalazinone/pyridazinone hybrids: a novel series of potent dual PDE3/PDE4 inhibitory agents” (J Med Chem, 2003).

Columns and labels:
Phosphodiesterase 3 = Phosphodiesterase 3 (Homo sapiens, UniProt Q14432+Q13370); experiment: Inhibition of dual cGMP-inhibited phosphodiesterase 3 (PDE3) was determined in homogenates from human platelets.
Procedure, shortened: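 Enzyme source: homogenates of human platelets. Values as pIC50 (−log IC50), mean of two independent determinations each run in triplicate.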

Phosphodiesterase 4 = Phosphodiesterase 4 (Homo sapiens, UniProt P27815+Q08499+Q07343+Q08493); experiment: inhibition of cAMP-specific phosphodiesterase 4 (PDE4) was determined in cytosol from human neutrophils; format: protein assay
Procedure, shortened: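 Enzyme source: cytosol of human neutrophils. Values as pIC50 (−log IC50), mean of two independent determinations each run in triplicate.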

Mus musculus [1] = experiment: In vivo inhibition of arachidonic acid induced mouse ear edema 1 hr after pretreatment with 30 umol/kg peroral dose; format: functional; settings: po
Procedure, shortened: (§1)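 Mice dosed orally at 30 µmol/kg, 1 h before arachidonic acid applied to ear; edema read 1 h after AA (2 h post-dose). Percent inhibition of edema formation calculated versus provoked untreated controls; maximal attainable inhibition in model 80%.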

Mus musculus [2] = experiment: Inhibition of arachidonic acid (AA)-induced mouse ear edema after pretreatment with compound (1 h before AA) at a drug concentration of 30 umol/kg po.; format: functional; procedure, shortened: as §1

| Structure (SMILES) | Log IC50 (Phosphodiesterase 3) | Log IC50 (Phosphodiesterase 4) | inhibition in vivo at 30 µmol/kg (Mus musculus [1]) [%] | inhibition in vivo at 30 µmol/kg (Mus musculus [2]) [%] |
| --- | --- | --- | --- | --- |
| CC1(C)C(=O)Nc2ccc(-c3ccc(O)nn3)cc21 | -6.9 |  |  |  |
| COc1ccc(C2=NN(c3ccccc3)C(=O)C3CC=CCC23)cc1OC (stereo not drawn) | < -5 | -7.9 | 13 |  |
| COc1ccc(C2=NN(CCCCOc3ccc(C4=NNC(=O)CC4C)cc3)C(=O)C3CC=CCC23)cc1Cl (stereo not drawn) | -7.5 | -7.8 |  | 47 |
| COc1ccc(C2=NN(CCCCC(=O)Nc3ccc(-c4ccc(O)nn4)cc3)C(=O)C3CC=CCC23)cc1OC (stereo not drawn) | -6.1 | -8.2 |  | 27 |
| COc1ccc(C2=NN(c3ccc(-c4ccc(O)nn4)cc3)C(=O)C3CC=CCC23)cc1OC (stereo not drawn) | -5.4 | -8.1 |  | 8 |
| COc1ccc([C@]2(C#N)CC[C@@H](C(=O)O)CC2)cc1OC1CCCC1 [CILOMILAST] | < -5 |  |  | 33 |
| COc1ccc(C2=NN(CC(=O)Nc3ccc(C4=NNC(=O)CC4C)cc3)C(=O)C3CC=CCC23)cc1OC (stereo not drawn) | -6.7 | -8.4 |  | 13 |
| COc1ccc(C2=NN(CC(=O)Nc3cccc(C4=NNC(=O)CC4C)c3)C(=O)C3CC=CCC23)cc1OC (stereo not drawn) | -5.8 | -8.4 |  |  |
| COc1ccc(C2=NN(CCCCOc3ccc(C4=NNC(=O)CC4C)cc3)C(=O)C3CC=CCC23)cc1OC (stereo not drawn) | -7.1 | -8.7 |  | 32 |
| COc1ccc(C2=NN(c3ccc(C4=NNC(=O)CC4C)cc3)C(=O)C3CC=CCC23)cc1OC (stereo not drawn) | -6.7 | -8.4 |  | 34 |
| COc1cc(-c2ccc(=O)[nH]n2)ccc1OC(F)F [ZARDAVERINE] |  |  |  | 22 |
| COc1ccc(C2=NN(c3ccccc3)C(=O)C3CC=CCC23)cc1Cl (stereo not drawn) | < -5 | -7.1 |  |  |
| CCOc1ccc(C2=NN(c3ccc(C4=NNC(=O)CC4C)cc3)C(=O)C3CC=CCC23)cc1OCC (stereo not drawn) | -6.6 | -8.1 |  | 42 |
| CCOc1ccc(C2=NN(c3ccccc3)C(=O)C3CC=CCC23)cc1OCC (stereo not drawn) | < -5 | -7.7 |  |  |
| COc1ccc(C2=NN(c3ccccc3)C(=O)C3CC=CCC23)cc1OC1CCCC1 (stereo not drawn) | < -5 | -7.8 |  |  |
| COc1ccc(C2=NN(CC(=O)Nc3ccc(-c4ccc(O)nn4)cc3)C(=O)C3CC=CCC23)cc1OC (stereo not drawn) | -5.9 | -8.1 |  | 31 |
| CC1CC(=O)NN=C1c1ccc2c(c1)C(C)(C)C(=O)N2 (stereo not drawn) | -7.9 |  |  |  |
| COc1ccc(C2=NN(CCCCC(=O)Nc3ccc(C4=NNC(=O)CC4C)cc3)C(=O)C3CC=CCC23)cc1OC (stereo not drawn) | -7 | -8.2 |  | 26 |
| COc1ccc(C2=NN(c3ccc(C4=NNC(=O)CC4C)cc3)C(=O)C3CC=CCC23)cc1OC1CCCC1 (stereo not drawn) | -6.3 | -7.8 |  | 18 |
| CC1CC(=O)NN=C1c1ccc(-n2cnc3c2CCCC3)cc1 (stereo not drawn) [TETRAHYDROBENXIMIDAZOLE] | -6.3 |  |  |  |
| COc1ccc(C2=NN(c3ccc(C4=NNC(=O)CC4C)cc3)C(=O)C3CC=CCC23)cc1Cl (stereo not drawn) | -7.1 | -7 |  | 35 |
| CCOc1ccc(C2=NN(CCCCOc3ccc(C4=NNC(=O)CC4C)cc3)C(=O)C3CC=CCC23)cc1OCC (stereo not drawn) | -6.7 | -8.6 |  | 46 |
